{"source": "ChEMBL document CHEMBL1147981", "about": "“Small molecule activators of SIRT1 as therapeutics for the treatment of type 2 diabetes” (Nature, 2007)", "key": {"Mus musculus [1]": {"test_system": "Mus musculus", "test": "Reduction of glucose levels in DIO C57BL/6 mouse model at 5 mg/kg, po during insulin tolerance test", "type": "functional, organism-based", "set-up": "dose 5 mg/kg", "how_it_was_run": "(§1)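 Male C57BL/6 mice, started at nine weeks, fed 60%-fat diet until mean weight ~40 g; 6-10 per group; once-daily oral gavage in 2% HPMC + 0.2% DOSS. Fed glucose at 2, 4, 6, 8, 10 weeks; IPGTT after 5 weeks; ITT after 10 weeks. One-way ANOVA with Dunnett's test vs control, p<0.05.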"}, "Mus musculus [2]": {"test_system": "Mus musculus", "test": "Reduction of fasting blood glucose in DIO C57BL/6 mouse model at 5 mg/kg, po assessed as glucose level by glucose tolerance test", "type": "functional", "how_it_was_run": "as §1"}}, "note": "The source made the active and inactive calls. The rule behind the calls is not given here.", "data": [{"compound": "CN(CCOc1ccc(CC2SC(=O)NC2=O)cc1)c1ccccn1", "note": "(configuration not stated) [ROSIGLITAZONE]", "values": [{"measurement": "Activity", "setting": "Mus musculus [1]", "value": "Active"}, {"measurement": "Activity", "setting": "Mus musculus [2]", "value": 496, "unit": "mg/h/dL"}]}]}
